Data published in ChEMBL document CHEMBL1142915, “Synthesis, structure, and estrogenic activity of 4-amino-3-(2-methylbenzyl)coumarins on human breast carcinoma cells” (Bioorg Med Chem, 2007).
Calls of active or inactive are those of the source. The calls are words filed in the database; no cut-off is given here. Residues, ends and D or L forms follow the SMILES beside them. *: point of attachment. Cbz = O=C(OCc1ccccc1)*

Key:
[1] = tested on: MDA-MB-231; test: Effect on proliferation of estrogen receptor deficient MDA-MB-231 cells at 1 uM after 3 days; assay type: functional, cell-based; conditions: Homo sapiens
Procedure, shortened: (§1)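 Cells were held at least 2 days in phenol red-free DMEM with 10% charcoal-stripped FBS at 37 °C and 5% CO2, then plated at 10^4 cells/cm2. On day 1 the medium was replaced with medium containing compound at 10^-6 M. On day 4 cells were trypsinized and counted electronically. Values are % of untreated control, mean of four determinations ±SD, by ANOVA with Dunnett's test.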

[2] = tested on: MCF7; test: Inhibition of increase in proliferation of estrogen receptor expressing MCF7 cells at 10 uM after 3 days; assay type: functional, cell-based; conditions: Homo sapiens
[3] = tested on: MCF7; test: Down regulation of estrogen receptor expression in MCF7 cells at 1 nM after 24 hrs; assay type: functional, cell-based; conditions: Homo sapiens
Procedure, shortened: (§2)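 MCF-7 cells were kept at least 2 days in phenol red-free DMEM with 10% charcoal-stripped FBS, seeded on glass coverslips at 10^4 cells/cm2, and treated 2 days later for 24 h. After fixation they were immunostained for ERα with HC-20 rabbit antiserum (1:40, 60 min, Triton-permeabilized) and Texas Red amplification. Median nuclear gray level was measured over about 80–120 nuclei per culture and expressed relative to untreated control. Statistics: Kruskal–Wallis with Dunn's test.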

[4] = tested on: MCF7; test: Abrogation of estrogen receptor down regulation in MCF7 cells at 10 uM after 7 hrs; conditions: Homo sapiens
[5] = tested on: MCF7; test: Increase in proliferation of estrogen receptor expressing MCF7 cells at 1 uM after 3 days; assay type: functional, cell-based; conditions: Homo sapiens; procedure, shortened: as §1
[6] = tested on: MCF7; test: Down regulation of estrogen receptor expression in MCF7 cells at 1 uM after 24 hrs; assay type: functional, cell-based; conditions: Homo sapiens; procedure, shortened: as §2
[7] = target: T1, Estrogen receptor (Homo sapiens) (UniProt P03372); test: Displacement of [3H]17beta-estradiol from estrogen receptor relative to estradiol
T1 sequence (whole entry): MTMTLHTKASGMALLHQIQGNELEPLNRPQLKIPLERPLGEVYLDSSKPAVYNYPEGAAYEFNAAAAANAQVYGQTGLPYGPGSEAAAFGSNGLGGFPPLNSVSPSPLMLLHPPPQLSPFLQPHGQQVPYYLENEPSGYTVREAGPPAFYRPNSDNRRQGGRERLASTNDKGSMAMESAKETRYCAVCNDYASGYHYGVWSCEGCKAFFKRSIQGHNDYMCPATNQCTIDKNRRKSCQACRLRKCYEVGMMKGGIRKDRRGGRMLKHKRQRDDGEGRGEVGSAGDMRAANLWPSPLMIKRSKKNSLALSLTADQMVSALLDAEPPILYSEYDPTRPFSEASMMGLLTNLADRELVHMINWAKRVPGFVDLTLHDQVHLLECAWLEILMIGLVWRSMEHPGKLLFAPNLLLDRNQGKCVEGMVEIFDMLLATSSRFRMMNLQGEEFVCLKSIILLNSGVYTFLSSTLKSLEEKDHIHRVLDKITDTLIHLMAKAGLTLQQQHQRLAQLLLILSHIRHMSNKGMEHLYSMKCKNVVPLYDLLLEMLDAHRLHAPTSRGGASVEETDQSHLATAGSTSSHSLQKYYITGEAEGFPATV
Procedure, shortened: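 Purified recombinant human ERα, diluted in 1 mg/mL BSA, adsorbed onto hydroxyapatite, washed, then incubated overnight at 0–4 °C with 1 nM [3H]E2 plus increasing amounts of cold E2 or test compound. HAP-bound radioactivity was extracted with ethanol and counted by liquid scintillation. RBA = […] × 100.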

[8] = target: T2, Estrogen receptor (Homo sapiens, UniProt P03372); test: Activity at ER assessed as enhancement of estrogen response element-driven gene transactivation in MVLN cells after 24 hrs by luciferase reporter gene assay relative to control
T2 sequence (P03372 whole entry): T1 sequence (whole entry)

`Cc1ccccc1Cc1c(NCCc2ccccc2)c2ccccc2oc1=O` was tested, and the Activity [1] was “inactive”.

For `C[C@]12CC[C@@H]3c4ccc(O)cc4C[C@@H](CCCCCCCCC[S+]([O-])CCCC(F)(F)C(F)(F)F)[C@H]3[C@@H]1CC[C@@H]2O` (some centres undefined), the Activity [2] was “Active”.

For `C[C@]12CC[C@@H]3c4ccc(O)cc4CC[C@H]3[C@@H]1CC[C@@H]2O`, the Activity [3] was “Active”.

For `CC(C)C[C@@H](C=O)NC(=O)[C@H](CC(C)C)NC(=O)[C@H](CC(C)C)NC(=O)OCc1ccccc1` (Cbz-Leu-Leu-Leu-aldehyde), the Activity [4] was “Active”.

For `CCCCCNc1c(Cc2ccccc2C)c(=O)oc2cc(OC)ccc12`, the Activity [1] was “inactive”.

In the case of `Cc1ccccc1Cc1c(NC2CCCCC2)c2ccccc2oc1=O`, the Activity [5] is reported as “Active”, the Activity [1] is reported as “inactive” and the Activity [6] is reported as “Active”.

For `Cc1ccccc1Cc1c(NC2CCCC2)c2ccccc2oc1=O`, the Activity [5] was “Active”, the Activity [1] was “inactive” and the Activity [6] was “Active”. It also gave an RBA [7] of less than 0.1%.

For `CCCCCCCCCCCCNc1c(Cc2ccccc2C)c(=O)oc2ccccc12`, the Activity [1] was “inactive” and the EC50 [8] was 100 nM.
